Reference: ChEMBL document CHEMBL1926538, “3,5-Disubstituted-thiazolidine-2,4-dione analogs as anticancer agents: design, synthesis and biological characterization” (Eur J Med Chem, 2012)
Calls of active or inactive are those of the source. The rule behind the calls is not given here.

What was measured:
U-937 [1] = experiment: Cell cycle arrest in human U937 cells assessed as decrease in G1/G0-phase population at 10 uM after 24 hrs by propidium iodide staining-based flow cytometric analysis; assay type: functional
Summary of the method: (§1)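 Cells cultured in RPMI 1640 with 10% FBS and treated 24 h at the indicated concentrations. Stained with propidium iodide for 4 h at 4 °C in the dark. Flow cytometry gave the percentage of cells in G₀/G₁, S, G₂/M and sub-G₁ phases.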

U-937 [2] = experiment: Cell cycle arrest in human U937 cells assessed as sub-diploid apoptotic fraction at 10 uM after 24 hrs by propidium iodide staining-based flow cytometric analysis; assay type: functional; summary of the method: as §1
[3] = target: RAF proto-oncogene serine/threonine-protein kinase (Homo sapiens) (UniProt P04049); experiment: Inhibition of […] phosphorylation in human U937 cells 1 to 10 uM after 1 hr by Western blot analysis; assay type: cell-based; settings: U-937
Summary of the method: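 U937 cells at 5 × 10^5/mL were exposed to compound for 1 h, then sonicated in SDS/DTT sample buffer with protease inhibitors plus 1 mM orthovanadate and pyrophosphate, and boiled 5 min. Blots were blocked in 5% milk, probed with primary antibody overnight at 4 °C and 1:2000 HRP secondary, and read by chemiluminescence. α-Tubulin reprobe served as loading control. Blots shown represent one of three experiments.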

U-937 [4] = experiment: Induction of apoptosis in human U937 cells assessed as necrotic cells at 10 uM after 6 hrs by annexinV-propidium iodide staining-based flow cytometric analysis (reference value: 1.2%); assay type: functional
[5] = target: Receptor-type tyrosine-protein kinase FLT3 (Homo sapiens) (UniProt P36888); experiment: Inhibition of FLT3 at 10 uM
Sequence of Receptor-type tyrosine-protein kinase FLT3 (Homo sapiens) (P36888 whole entry): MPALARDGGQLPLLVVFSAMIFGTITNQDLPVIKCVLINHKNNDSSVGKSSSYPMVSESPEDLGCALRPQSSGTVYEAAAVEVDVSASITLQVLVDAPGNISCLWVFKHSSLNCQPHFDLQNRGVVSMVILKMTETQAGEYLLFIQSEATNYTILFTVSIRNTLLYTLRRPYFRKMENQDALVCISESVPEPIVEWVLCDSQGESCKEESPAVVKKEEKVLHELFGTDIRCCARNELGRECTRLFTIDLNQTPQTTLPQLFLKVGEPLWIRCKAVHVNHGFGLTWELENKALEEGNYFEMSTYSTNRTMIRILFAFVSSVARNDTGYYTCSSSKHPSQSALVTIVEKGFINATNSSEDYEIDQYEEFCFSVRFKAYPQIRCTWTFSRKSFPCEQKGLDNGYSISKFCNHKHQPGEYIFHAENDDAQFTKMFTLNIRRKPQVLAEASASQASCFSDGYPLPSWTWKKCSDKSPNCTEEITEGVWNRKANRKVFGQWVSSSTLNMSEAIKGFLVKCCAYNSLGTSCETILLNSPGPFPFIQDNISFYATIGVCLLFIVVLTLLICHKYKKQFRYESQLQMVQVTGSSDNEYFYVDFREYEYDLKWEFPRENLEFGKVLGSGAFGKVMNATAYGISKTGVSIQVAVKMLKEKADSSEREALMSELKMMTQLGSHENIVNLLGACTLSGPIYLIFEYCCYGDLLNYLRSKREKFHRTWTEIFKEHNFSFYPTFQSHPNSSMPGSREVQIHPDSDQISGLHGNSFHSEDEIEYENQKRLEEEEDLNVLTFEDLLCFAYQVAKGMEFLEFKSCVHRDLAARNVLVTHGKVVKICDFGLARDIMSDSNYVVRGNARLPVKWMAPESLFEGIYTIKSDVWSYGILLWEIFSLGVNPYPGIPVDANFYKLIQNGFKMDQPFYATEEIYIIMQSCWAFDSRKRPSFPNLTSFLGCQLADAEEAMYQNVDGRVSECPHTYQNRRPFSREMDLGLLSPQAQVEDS

Sequence of RAF proto-oncogene serine/threonine-protein kinase (Homo sapiens) (P04049 whole entry): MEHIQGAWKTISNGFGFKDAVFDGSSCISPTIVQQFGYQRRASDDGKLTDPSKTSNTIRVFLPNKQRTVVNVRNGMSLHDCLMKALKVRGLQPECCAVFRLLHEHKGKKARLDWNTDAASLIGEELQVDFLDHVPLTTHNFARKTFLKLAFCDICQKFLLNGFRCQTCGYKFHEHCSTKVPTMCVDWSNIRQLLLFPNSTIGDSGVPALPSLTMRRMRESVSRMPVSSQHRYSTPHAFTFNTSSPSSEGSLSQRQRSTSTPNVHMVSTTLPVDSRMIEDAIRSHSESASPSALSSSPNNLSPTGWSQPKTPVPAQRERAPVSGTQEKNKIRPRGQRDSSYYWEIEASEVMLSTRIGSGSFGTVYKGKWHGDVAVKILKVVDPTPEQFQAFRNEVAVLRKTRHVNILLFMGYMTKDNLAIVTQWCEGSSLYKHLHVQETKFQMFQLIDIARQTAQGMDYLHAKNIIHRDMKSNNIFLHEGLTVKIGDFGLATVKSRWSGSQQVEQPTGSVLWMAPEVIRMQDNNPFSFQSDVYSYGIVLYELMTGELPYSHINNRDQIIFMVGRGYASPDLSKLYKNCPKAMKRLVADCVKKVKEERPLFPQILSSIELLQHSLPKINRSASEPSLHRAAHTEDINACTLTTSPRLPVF

For `NCCN1C(=O)S/C(=C\CCC2CCCCC2)C1=O`, the Activity (U-937 [1]) was “Active”, the Activity (U-937 [2]) was 49.9% and the inhibition [3] was “Active”. It also gave an Activity (U-937 [4]) of 1.4% and an inhibition [5] of 38%.
